Results as given in PubChem BioAssay.
Active and inactive are the calls of the source.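 How the source made its calls, unless noted: active means inhibition at or above 50% relative to wild type and mutant plate controls; inactive means inhibition below 50%.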

Legend:
[1] = inhibitors of TNFa-induced NFkB p65 translocation, primary screen, imaging, HUVEC, MLSMR starter and 10KST1 sets (AID 438;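 active means inhibition above 20% together with a positive visual image hit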;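 further: compound added about 3h40 before a 20 min TNFalpha stimulation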;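 on inhibition: signal is the nuclear over cytoplasmic p65 intensity ratio per well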); settings: HUVEC TNFa-induced p65 nuclear translocation; cell count: measured here: nuclei count (cytotoxicity indicator), at 2.08 µM; inhibition: at 2 µM, stronger effect = higher value, 0% TNFa-plus-vehicle, 100% no-TNFa wells
[2] = endothelial E-selectin expression blockers – imaging, HUVEC, immunofluorescence, MLSMR starter and 10KST1 sets, primary screen (AID 487;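 active means visually confirmed hit in the image check and inhibition above 20%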;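 on inhibition: signal is fraction of cell area covered by stained E-selectin grains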;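 on nuclei count: 100% = median nuclei count of all wells on the same plate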); settings: HUVEC TNFalpha-induced E-selectin immunofluorescence imaging, at 2 µM; inhibition: stronger effect = higher value; nuclei count: measured here: cell number, toxicity
[3] = Primary imaging screen for DUSP6 inhibitors that restore phospho-Erk in transfected HeLa cells, chemical complementation (AID 609;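 active means compounds giving at least 50% inhibition in the cell-based MKP-3 phosphatase rescue imaging test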;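 on inhibition: phospho-Erk level distribution per well compared with pooled transfected vehicle control wells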); settings: HeLa MKP-3 transfected, phospho-Erk imaging KS statistic, at 10 µM, cells stimulated with TPA for 15 min
[4] = biological target: Dual specificity protein phosphatase 6 (Homo sapiens) (UniProt Q16828); assay: as above; settings: HeLa MKP-3 transfected, phospho-Erk imaging KS statistic; at 10 µM; stronger effect = higher value; cells stimulated with TPA for 15 min
[5] = biological target: Voltage-gated potassium channel subunit beta-2 (Rattus norvegicus) (UniProt P62483); assay: inhibitors of rat Kvbeta2 reductase activity – biochemical, NADPH fluorescence, primary screen (AID 622;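 active means fluorescence slope higher than the sample average by over 3 SD, cut at about -0.22 in these data, passing the limit was not always enough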;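 further: slope of raw intensity against log time taken from 70 to 1610 s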); settings: recombinant KvBeta, 4-cyanobenzaldehyde reduction, at 10 µM, stronger effect = higher value
[6] = biological target: Voltage-gated potassium channel subunit beta-2 (Rattus norvegicus) (UniProt P62483); assay: enhancers of rat Kvbeta2 NADPH turnover – biochemical, NADPH fluorescence, primary screen (AID 623;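 active means NADPH fluorescence slope more negative than the mean of all samples by about 3 SD, 99.7% confidence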;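 further: fluorescence intensity change per second fitted from 20 to 320 s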); settings: Recombinant KvBeta, NADPH fluorescence decrease slope, 10 min; at 10 µM; stronger effect = lower value
[7] = biological target: Alpha-2C adrenergic receptor (Homo sapiens) (UniProt P18825); assay: compounds altering alpha2C-coupled GIRK flux – cell-based, HEK293 alpha2C/GIRK1/2, thallium flux, primary screen (AID 624;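 active means fluorescence slope after compound addition differing from the mean of all screened samples at 99.7% confidence, in either direction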;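 further: slope of fluorescence ratio to pre-addition baseline per second over 15 to 24 s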); settings: thallium flux BTC fluorescence, at 10 µM, actives lie on both sides
[8] = inhibitors of larval lipid processing in zebrafish, primary screen, whole organism, PED6 fluorescence, gall bladder and intestine (AID 686;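 active means a full or partial loss of lipid-probe fluorescence in the fish gall bladder, intestine or both, judged by eye; inactive means no fluorescence loss, or compound toxic to the fish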;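 further: larvae 5 to 7 days old with five fish per well; signal comes from phospholipase A2 cleavage of quenched PED6 carried via bile; overnight exposure to compound and PED6 before scoring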); settings: Zebrafish larvae PED6 lipid processing, fluorescence scoring; screened at 20 µM (by protocol)
How it was run: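 Doses: 20 µM single dose. Test system: live zebrafish larvae aged 5-7 days, whole organism. Quantity: five larvae per well. Measured by: By-eye fluorescence microscopy. Reagent: ingested quenched lipid PED6 at 100 nM. Read-out: visual per-well fluorescence inhibition score. Times: overnight exposure of larvae to compound plus PED6.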

[9] = loss of swimming-algae plug formation – whole organism, Chlamydomonas reinhardtii, WT vs cilia-less mutant, absorbance, 96-well, primary screen (AID 463189); settings: Chlamydomonas reinhardtii gravitaxis, OD600 absorbance, 2 days; at 10 µM; stronger effect = higher value;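 further: 0% = wild type cc124 cells in DMSO and 100% = ciliumless bld1 mutant cells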
[10] = measured here: cell density z-score
[11] = measured here: nuclear c-Myc green intensity z-score
[12] = measured here: nuclear pErk red intensity z-score, stronger effect = higher value

Alpha-2C adrenergic receptor (Homo sapiens), sequence (P18825 whole entry, looked up): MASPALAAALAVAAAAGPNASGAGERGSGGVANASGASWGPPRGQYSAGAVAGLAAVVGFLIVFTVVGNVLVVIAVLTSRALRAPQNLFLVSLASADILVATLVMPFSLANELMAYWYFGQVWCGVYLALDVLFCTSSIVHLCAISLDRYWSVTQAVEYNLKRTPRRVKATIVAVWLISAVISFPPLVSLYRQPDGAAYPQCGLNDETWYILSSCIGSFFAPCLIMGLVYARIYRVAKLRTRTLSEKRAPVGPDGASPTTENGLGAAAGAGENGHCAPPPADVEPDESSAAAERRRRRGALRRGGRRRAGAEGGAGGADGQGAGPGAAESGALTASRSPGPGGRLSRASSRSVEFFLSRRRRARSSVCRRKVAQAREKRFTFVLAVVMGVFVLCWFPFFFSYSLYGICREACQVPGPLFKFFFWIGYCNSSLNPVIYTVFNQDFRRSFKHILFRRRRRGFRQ
Dual specificity protein phosphatase 6 (Homo sapiens), sequence (Q16828 whole entry, looked up): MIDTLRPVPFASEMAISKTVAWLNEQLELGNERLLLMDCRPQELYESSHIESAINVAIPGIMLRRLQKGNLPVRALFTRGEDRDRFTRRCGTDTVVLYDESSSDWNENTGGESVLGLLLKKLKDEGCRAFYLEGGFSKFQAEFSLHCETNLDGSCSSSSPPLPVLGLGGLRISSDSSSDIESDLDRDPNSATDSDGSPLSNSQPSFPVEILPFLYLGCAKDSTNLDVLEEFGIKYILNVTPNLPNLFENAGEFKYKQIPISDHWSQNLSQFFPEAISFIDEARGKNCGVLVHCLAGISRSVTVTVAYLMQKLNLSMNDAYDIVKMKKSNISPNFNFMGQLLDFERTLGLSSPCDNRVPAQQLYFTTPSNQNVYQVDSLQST
Voltage-gated potassium channel subunit beta-2 (Rattus norvegicus), sequence (P62483 whole entry, looked up): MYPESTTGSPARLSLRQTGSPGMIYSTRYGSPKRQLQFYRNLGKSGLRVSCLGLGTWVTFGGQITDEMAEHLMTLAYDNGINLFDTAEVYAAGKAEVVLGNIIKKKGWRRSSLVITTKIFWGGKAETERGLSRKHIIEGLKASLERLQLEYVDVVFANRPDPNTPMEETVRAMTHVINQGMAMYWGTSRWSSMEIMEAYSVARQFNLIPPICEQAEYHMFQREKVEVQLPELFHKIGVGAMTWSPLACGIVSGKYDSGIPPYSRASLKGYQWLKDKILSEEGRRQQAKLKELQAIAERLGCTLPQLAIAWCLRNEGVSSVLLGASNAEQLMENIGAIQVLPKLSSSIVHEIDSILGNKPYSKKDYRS

Row | SMILES | cell count [1] | inhibition [1] | inhibition [2] | nuclei count [2] | z-score [3, 10] | z-score [3, 11] | z-score [3, 12] | inhibition [4] | fluorescence slope [5] | NADPH fluorescence slope [6] | slope [7] | outcome [8] | inhibition [9]
1 | CC(C)Cc1nc(N2CCOCC2)c(C#N)c2c1CCC2 | 488 | 3.3% (inactive) | -87.5% (inactive) | 114% | -1.23 | 0.0175 | 0.0727 | -5.26% (inactive) | -0.511 (inactive) | -1.9e-05 (inactive) | 0.00512 (inactive) | inactive; toxic | -5.18% (inactive)
2 | CCN(CC)CCN1C(=O)C(=O)/C(=C(/O)c2ccc(C)cc2)C1c1cccnc1 (stereo unspecified) | 390 | -0.5% (inactive) | -20.8% (inactive) | 113% | 0.619 | -0.778 | 0.527 | -5.89% (inactive) | -0.426 (inactive) | -5.7e-05 (inactive) | 0.00669 (inactive) | inactive | 8.05% (inactive)
3 | CC(C)Cc1nc(N2CCN(C(=O)C(C)C)CC2)c(C#N)c2c1CCC2 | 541 | 1% (inactive) | -148% (inactive) | 141% | -1.27 | 0.114 | 1.85 | -3.5% (inactive) | -0.499 (inactive) | -3.3e-05 (inactive) | 0.00462 (inactive) | inactive | 5.12% (inactive)
4 | COc1ccc(C2=Nn3c(nnc3-c3cccnc3)SC2)cc1OC | 614 | -5.8% (inactive) | -109% (inactive) | 152% | -0.53 | 0.48 | 0.0126 | -7.86% (inactive) | -0.398 (inactive) | -0.000172 (inactive) | 0.00709 (inactive) | inactive | 2.3% (inactive)
5 | CCCCCNC(=O)c1c(N)n(/N=C/c2ccco2)c2nc3ccccc3nc12 | 351 | -5.8% (inactive) | -71.9% (inactive) | 147% | 1.49 | -0.91 | -0.977 | 17.4% (inactive) | -0.416 (inactive) | -0.000149 (inactive) | 0.00624 (inactive) | inactive | 14.7% (inactive)
6 | CN1CCN(c2nc(C(N)=O)cc(-c3ccccc3)n2)CC1 | 400 | -6.4% (inactive) | 14% (inactive) | 98.8% | 1.22 | -2.25 | 0.112 | 7.83% (inactive) | -0.498 (inactive) | -3.9e-05 (inactive) | 0.00569 (inactive) | inactive | 18.8% (inactive)
7 | COc1ccccc1OCC(=O)Nc1ccc(S(=O)(=O)Nc2cc(C)nc(C)n2)cc1 | 571 | -6.6% (inactive) | 3% (inactive) | 159% | 0.333 | 1.18 | -0.662 | 4.25% (inactive) | -0.303 (inactive) | 1.9e-05 (inactive) | 0.0043 (inactive) | inactive | -4.91% (inactive)
8 | COc1cccc(-c2nnc3sc(-c4cccs4)nn23)c1 | 595 | -9.3% (inactive) | -23% (inactive) | 158% | -0.757 | 0.596 | -0.177 | -11.5% (inactive) | -0.406 (inactive) | -0.000146 (inactive) | 0.00547 (inactive) | inactive | 67.3% (active)
9 | CC(Sc1nc(N2CCCCC2)c2c(c1C#N)CCCC2)C(=O)O (stereo unspecified) | 624 | 4.5% (inactive) | -96.1% (inactive) | 161% | -0.692 | 0.635 | -1.09 | 9.82% (inactive) | -0.301 (inactive) | 1.2e-06 (inactive) | 0.00467 (inactive) | inactive | -8.39% (inactive)
10 | CCOC(=O)c1n[nH]c2ccccc12 | 354 | -6.3% (inactive) | -168% (inactive) | 110% | 0.791 | -0.274 | -1.01 | 6.04% (inactive) | -0.399 (inactive) | 1.6e-05 (inactive) | 0.00468 (inactive) | inactive | -13% (inactive)
11 | CC(C)OC(=O)[C@H]1[C@H](c2ccc(Cl)cc2)[C@@](C#N)(C(N)=O)[C@@H]2C=CC(C(N)=O)=CN21 | 523 | -4.9% (inactive) | -24% (inactive) | 155% | 0.333 | 0.745 | -0.843 | 2.46% (inactive) | -0.335 (inactive) | 1.2e-05 (inactive) | 0.00427 (inactive) | inactive | 6.97% (inactive)
12 | CCOc1ccc(/C(O)=C2/C(=O)C(=O)N(CCN(CC)CC)C2c2ccco2)cc1 (stereo unspecified) | 494 | -10.3% (inactive) | -38.9% (inactive) | 136% | 0.106 | 0.969 | -0.475 | -15% (inactive) | -0.521 (inactive) | -4.6e-05 (inactive) | 0.00598 (inactive) | inactive | -2.21% (inactive)
